Laboratory results published in the EternaBench riboswitch data.

What was measured:
MS2 coat protein [1] = assay: apparent Kd, MS2 coat protein; higher = weaker binding; RNA-MaP array; tryptophan 2.4 mM where present
Procedure, shortened: (§1)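 In 100 mM Tris-HCl pH 7.5, 80 mM KCl, 4 mM MgCl2, BSA, DTT, yeast tRNA and Tween-20, SNAP-549-labelled MS2 coat protein was titrated from 0.7 or 1.5 nM, doubling to 3 µM, over designs transcribed by stalled E. coli RNA polymerase on Illumina sequencing-chip clusters. This was done first without ligand, then with ligand held constant. After green signal was normalised to red-channel RNA signal and control-cluster median Fmax, the apparent Kd was taken as the median of filtered per-cluster binding-curve fits.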

MS2 coat protein [2] = assay: apparent Kd, MS2 coat protein; higher = weaker binding; RNA-MaP array; theophylline 2 mM where present
Procedure, shortened: as §1

[3] = designed as: ON switch for tryptophan, no ligand
[4] = ligand present: tryptophan, designed as: ON switch for tryptophan
[5] = designed as: OFF switch for tryptophan, no ligand
[6] = ligand present: tryptophan, designed as: OFF switch for tryptophan
[7] = designed as: OFF switch for theophylline, no ligand
[8] = ligand present: theophylline, designed as: OFF switch for theophylline
[9] = designed as: ON switch for theophylline, no ligand
[10] = ligand present: theophylline, designed as: ON switch for theophylline

Sequence	apparent Kd (MS2 coat protein [2]; [7]) [nM]	apparent Kd (MS2 coat protein [2]; [8]) [nM]	apparent Kd (MS2 coat protein [2]; [9]) [nM]	apparent Kd (MS2 coat protein [2]; [10]) [nM]	other results
CUGUACAUCUCGGCCGCCACUGCUGACAUGGGAGUCACCCAUGUCCACAUGAGGAUCACCCAUGUCAGGACCGGGAGGUGUGCAG					apparent Kd (MS2 coat protein [1]; [3]): 49.8 nM; apparent Kd (MS2 coat protein [1]; [4]): 255 nM
ACACCAUACAUGAGGAUCACCCAUGUUACACGAGGACCGGUACGGCCGCCACUCGAAUUCAGGAAACCUCGGAUAAUAUUGUGAA					apparent Kd (MS2 coat protein [1]; [3]): 25.9 nM; apparent Kd (MS2 coat protein [1]; [4]): 33.2 nM
UCUGCCGCGGCUCCGAUCCUCCUGUAGUUCCGAGGACCGGUACGGCCGCCACUCGUAGCACAUGAGGAUCACCCAUGUCUUGCGG					apparent Kd (MS2 coat protein [1]; [5]): 9.45 nM; apparent Kd (MS2 coat protein [1]; [6]): 11.2 nM
GGAUGCGGCACGGCCGCCACUGCGGUGGUGUGACAUGAGGAUCACCCAUGUUGUCAUGCGGCCCUUAGGACCGGGUGGCGUGUCC					apparent Kd (MS2 coat protein [1]; [5]): 46.4 nM; apparent Kd (MS2 coat protein [1]; [6]): 47 nM
AUGGACGACGAUCUGGGAAAACCAGAUCGACGAGGACCGGUACGGCCGCCACUCGUGUUUAUUUAACAUGAGGAUCACCCAUGUA					apparent Kd (MS2 coat protein [1]; [3]): 45.9 nM; apparent Kd (MS2 coat protein [1]; [4]): 17.6 nM
AAGCAGGGUGUAAAAUAAAUAAUCACUGAUACCAGACUAUGAGAUGUCCCUUGGCAGCAGAAACAUGAGGAUCACCCAUGUAAUA	22.7	32.3			
GGUGUAUCCAUCGAUACCAGCCACCACCGAUAGACCACAUGAGGAUCACCCAUGUUGGGUGGCCCUUGGCAGCGGUGGCUGUGCC			317	172	
AUCGUACCUGGUGAUACCAGCAAUUGCUCGUGACAUGAGGAUCACCCAUGUGACCAGUGAUGCCCUUGGCAGCAUGGUCGGUGCA			68.7	27.2	
ACGACGCAUAGUGAUACCAGUAGAACAUGAGGAUCACCCAUGUCUGUGACGCACCACCUCUGCCCUUGGCAGCACUAUGCGUCAG			22.7	22.9	
UGACAUUGCUGCGAUACCAGACAUGAGGAUCACCCAUGUACCAAGGUACGAAAAUAACAUGUCCCUUGGCAGCGCAGCAAUGUCU	12.6	254			
UGUAAAAUAACAGAUACCAGCGUGUUAUAAAACAUGAGGAUCACCCAUGUAGUGAUCAAGCGCCCUUGGCAGCUGGUAUUUUAUG			160	129	
AGUGUUAUAACUGAUACCAGACCUUUGCUUAUACAUGAGGAUCACCCAUGUAAAAUGGCGGUCCCUUGGCAGCAGAGAAUACGCA			68	13.2	
AUCGUACCUGAUGAUACCAGCAUGUGAUCGUAACAUGAGGAUCACCCAUGUAAUCAGUGAUGCCCUUGGCAGCAUGAUCGGUACA			97.7	20.5	
AGACAUGAGGAUCACCCAUGUAGUACGGAUACCAGAUCCAGAUUUAUCCCUUGGCAGCUGUGGUACAGCGUUGCAACGCUCCUAG	17.5	17.5			
AGUACUCGAACGGAUACCAGCCGGACAUGAGGAUCACCCAUGUCCUACCAUGUUUCGGUUGGCCCUUGGCAGCCGUUCGUGUACA			425	30.4	
UUUGAUAGGACAGAUACCAGCGUGUUGUAGAACAUGAGGAUCACCCAUGUAGUGAUCAAGCGCCCUUGGCAGCUGGUUUGUUAGG			170	82.6	
AGACAUGAGGAUCACCCAUGUAGUACGGAUACCAGAUCCAGAUGUAUCCCUUGGCAGCUGUGGUACAGCGUUGCAACGCUCCUAG	16	15.3			
UAUAUGGUGAUGGAUACCAGCAGAGAAAACGUUUAUCCUAACAUGAGGAUCACCCAUGUAUGCCCUUGGCAGCUGUUGUUAUAUA	37.9	29.7			
UACAUGAGGAUCACCCAUGUGGCGGAUGAUACCAGUAUGGUGACAUACCCUUGGCAGCAUGCUAUGAGGAUCACCCAUGUGUGCA	85.3	166			
UGUUUGGUGCGCGAGUGUUGGAUGAUUGAUACCAGUGAAGAAGAGCGCCCUUGGCAGCGAAUCCUAACAUGAGGAUCACCCAUGU			50.8	67.6	
UACAUGAGGAUCACCCAUGUAUGAAUAGAUACCAGCGAAAAUAAGCGCCCUUGGCAGCUAGUGAAUAAAGGGUGGGUAAAAUAAU	9.18	19.9			
AAUAAGUACUUUGAUACCAGCCUGCCAUCAUGCUAAUUUACAUGAGGAUCACCCAUGUUAGGCCCUUGGCAGCAAAGUGCAAUAA	12.5	25.6			
AGCCUAUUACAUGAGGAUCACCCAUGUGAUACCAGUCAGGAAACUGACCCUUGGCAGCGCAUGAGGAUCACCCAUGCGCGAGGCA	11	11.9			

Sequence	apparent Kd (MS2 coat protein [2]; [7]) [nM]	apparent Kd (MS2 coat protein [2]; [8]) [nM]	apparent Kd (MS2 coat protein [2]; [9]) [nM]	apparent Kd (MS2 coat protein [2]; [10]) [nM]	other results
ACGUCAACCCUUAUGUUGAUGCAAGACGAUACCAGCCUGGAUACAGGCCCUUGGCAGCGUCAACAUGAGGAUCACCCAUGUAAUA			82.8	118	
UUUUAAAGCAUGGCGUAUCGGAAAACCGAUACCAGUACAGAAAUGUACCCUUGGCAGCGGAAUUUUACAUGAGGAUCACCCAUGU	13.1	43.4			
AAUUAAUUAACCGAUACCAGCCAACCAAAACAUGAGGAUCACCCAUGUAAGAAGAAGGGUGGCCCUUGGCAGCGGUUAAUUAAUU			27.8	9.07	
ACGAACGAUAGUGAUACCAGACGUACAUGAGGAUCACCCAUGUUGUAAACAUGGUUAAUAGUCCCUUGGCAGCACGAUAAGUUCG	575	499			
UCUUUCUUUGUAGAUACCAGCAUGUUAAGUUUCUUUUGACAUGAGGAUCACCCAUGUACAUGCCCUUGGCAGCUACAUUUUCUUU			15.2	16.5	
AUUGGGUUAUCAGAUACCAGACUAUUCUAGACAUGAGGAUCACCCAUGUAUUGGGUUUUCGUCCCUUGGCAGCUGUUAAGUUUAA			167	113	
AUACACCUCGUCCAGGCAAUCUUUAGUGAUACCAGCUAACUCCGUGGCCCUUGGCAGCACAUGAGGAUCACCCAUGUGCGACAUC	11.1	11.8			
AGACAUGAGGAUCACCCAUGUAGCAUGGAUACCAGAUGUAGAUUAGUCCCUUGGCAGCUGUGGUGAAGUGAUGCAUUGCUCCUAG	63.2	61.6			
ACAUGAGGAUCACCCAUGUAACGUCUUGAUACCAGACGAGAAGUAGUCCCUUGGCAGCAAAUACGUGAGGGUCACACAUGUGUAA	23.4	61.5			
UUAAGAGGCUAUCAAAUUUGAUUUUGUGAUACCAGAAUAAUUUUAUUCCCUUGGCAGCAUGACAUGAGGAUCACCCAUGUGUCUU			35.4	30.2	
UGUAACAUGAGGAUCACCCAUGUGAGUGAUACCAGAUUAGUAUUAGUCCCUUGGCAGCACGUUGGGCGAGUGUAUAGUCUAUGCG			147	113	
UAUUUUGGGCGCGAGCCCGGGAUAAUUGAUACCAGUGAAGAAGAGCGCCCUUGGCAGCGAAUCCUAACAUGAGGAUCACCCAUGU			47.5	60	
GUCAGUAGAACAGAUACCAGUCAAAGGCUGUGAUCUCAUAACAUGAGGAUCACCCAUGUUGACCCUUGGCAGCUGUGGGCGAGGG	45.2	391			
CAAACAUGAGGAUCACCCAUGUAAUCAGAUACCAGUGACGAAAGUCACCCUUGGCAGCUGAGUACAUUAGUUCUAAGGUGUUUGA	44.6	50.2			
AAAACACAUGAGGAUCACCCAUGUCAUGAUACCAGUCCACAUGAGGACCCUUGGCAGCAUAAAAUGGGUAACAUGAGGAUAACCC	29.6	82.8			
GCACCAGGUACGGAUACCAGCUAUAGGUACAUGUCAGGACAUGAGGAUCACCCAUGUGGUAGCCCUUGGCAGCUGUACCUGGUGC	17.4	27.2			
UGACAUUGCUGCGAUACCAGACAUGAGGAUCACCCAUGUACCAAGAAAACGUACAUAAAUGUCCCUUGGCAGCGCAGCAAUGUCU	524	1360			
ACAUGAACAUGAGGAUCACCCAUGUGGGAUACCAGCGUGUAUGAGCGCCCUUGGCAGCUCAUGACAUGAGGAUCACCCAUGUUGG	262	453			
AACAUGAGGAUCACCCAUGUCAUGUUGGAUACCAGCCAAUAAUAAGGCCCUUGGCAGCUAUAGAUCGAUGAUCCAUGAGGAUCAC	34.5	25.3			
AUCGUACCUGAUGAUACCAGCAUGUGCUCGUAACAUGAGGAUCACCCAUGUGAUCAGUGAUGCCCUUGGCAGCAUGAUCGGUGCA			169	19.3	
UUACGAGGCUAUCCACUUUGAUUUUGUGAUACCAGAAUAAUUUUAUUCCCUUGGCAGCAUGACAUGAGGAUCACCCAUGUGUCUU			38	61.7	
UGGUUUGUGAUGGAUACCAGCAGAGAAAACGUUUAUCCUAACAUGAGGAUCACCCAUGUAUGCCCUUGGCAGCUGUUGUGGGCUG	36	38.9			
